Published values pooled from the literature.
Each line is one published result; the experiments were not run side by side.
Target: Serine/threonine-protein kinase PAK 1 (PAK1, Homo sapiens, UniProt Q13153)

SMILES | test | conditions | remaining binding [%]
CN(C)c1ncc(F)c(-c2cnn3ncccc23)n1 | binding | 1 µM | 87
CO[C@@H](C)c1c(Nc2ccc([C@H](N(C)C(=O)C3CCS(=O)(=O)CC3)C(F)(F)F)cc2)cnc2cc(Cl)nn12 | cell-free assay, competition with immobilised ligand | 1 µM | 74
C[C@@H]1CN(c2ccc3ncc(-c4ccc5[nH]nc(C6CC6)c5c4)n3n2)C[C@H](C)O1 | binding, competition with immobilised ligand | 0.5 µM | 98
CC(C)(C)c1ccc(-c2nc(CBr)nn2-c2cccc(O)c2)cc1 | cell-free assay, competition with immobilised ligand | 10 µM | 98
O=C(c1ccc(Nc2ncc(Cl)c(-c3cc4ccccc4s3)n2)cc1)N1CCC(N2CCCC2)CC1 | binding, competition with immobilised ligand | 1 µM | 85
C[C@@H](c1ccc(-n2cnc3c(N)ncnc32)cc1)N1CCc2nn(C)c(Cc3ccccc3)c2C1=O | binding, competition with immobilised ligand | 0.1 µM | 97
Cc1cnc(Nc2ccc(C(=O)N3CCC(N4CCCC4)CC3)cc2)nc1-c1cc2ccccc2s1 | binding, competition with immobilised ligand | 1 µM | 98
CN(C)c1nccc(-c2cnn3ncccc23)n1 | binding | 1 µM | 100
CS(=O)(=O)c1cc(C2(NC(=O)c3cncc4c3cnn4-c3ccc(F)cc3)CC2)ccn1 | cell-free assay, competition with immobilised ligand | 1 µM | 100
c1cncc(-c2cccc(Nc3nccc(NC4CCCCC4)n3)c2)c1 | binding, competition with immobilised ligand | 10 µM | 85
CN(C)c1nccc(-c2cnc3ncccn23)n1 | binding | 1 µM | 91
CO[C@H]1CC[C@H](CNc2ccc(S(=O)(=O)NC(=O)c3ccc(N4CCN(CC5=C(c6ccc(Cl)cc6)CC(C)(C)CC5)CC4)cc3Oc3cnc4[nH]ccc4c3)cc2[N+](=O)[O-])CC1 | cell-free assay, competition with immobilised ligand | 1 µM | 78
C[C@@H]1CCN(c2nccc(-c3cnn4ncccc34)n2)C1 | binding | 1 µM | 100
Nc1ncc2c(n1)-c1c([nH]c3ccc(C#CC4CC4)cc13)CCCC2 | binding, competition with immobilised ligand | 1 µM | 83
COc1cnc(Nc2cccc(S(N)(=O)=O)c2)nc1N1CCN(c2ccccc2)CC1 | binding, competition with immobilised ligand | 1 µM | 99
Cc1cnn2ncc(-c3ccnc(N(C)C)n3)c2c1 | binding | 1 µM | 71
COc1cc(-c2cn(C3CCc4c(F)cccc4N(CC(F)(F)F)C3=O)nn2)ccc1-n1cnc(C)c1 (stereo not drawn) | cell-free assay, competition with immobilised ligand | 1 µM | 93
O=C(Nc1c[nH]nc1C(=O)NC1CCNCC1)c1cc(F)cc(F)c1 | binding, competition with immobilised ligand | 1 µM | 100
CN(C)C(=O)Cn1cc(-c2nc([C@@](C)(c3ccc(-c4cnc(N)nc4)cc3)C3CC3)no2)cn1 | cell-free assay, competition with immobilised ligand | 1 µM | 100
N[C@H]1CCN(c2nccc(-c3cnn4ncccc34)n2)C1 | binding | 1 µM | 100
CN(C)C(=O)Cn1cc(-c2nc(C3(c4ccc(-c5cnc(N)nc5)cc4)CC3)no2)cn1 | cell-free assay, competition with immobilised ligand | 1 µM | 100
O=C(c1ccc(Nc2ncc(Cl)c(-c3ccc(Cl)s3)n2)cc1)N1CCC(N2CCCC2)CC1 | binding, competition with immobilised ligand | 1 µM | 68
FC(F)(F)c1ccc2c(c1)nc(-c1cccnc1)n2C1CC1 | cell-free assay, competition with immobilised ligand | 1 µM | 100
COc1ccnn2ncc(-c3ccnc(N(C)C)n3)c12 | binding | 1 µM | 79
